Cneo AK release: causes C. neoformans cell lysis; adenylate kinase release luminescence, 4 h; normalised: neutral wells 0, clomiphene wells 100; lysis activity, % at 15 µM; hit rate 0.2% among 360,000;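 active means mean lysis activity across replicates of at least 80%, whatever share of replicates individually reach that level; inactive means mean lysis activity below 80%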
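read-out = cell lysis signal | test system = log-phase Cryptococcus neoformans yeast cells | input = cells at 5 × 10^6 per mL | medium = fresh YPD growth medium | signal = luminescent adenylate kinase detection reagent | timing = 4 h at 37 °C static, read 1 h later | dosing = single dose | controls = Clomiphene as positive lysis control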
HIV Env fusion: inhibitors of HIV Env-mediated cell fusion. HeLa-JRFL Env/CEM21 cell fusion, luciferase. inhibition, % at 12.3 µM. hit rate 1.1% among 360,000. AID 651610;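 active means mean replicate inhibition score of at least 50 and every replicate individually at or above 50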;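 further: 0% = plate neutral controls and 100% = maraviroc near 300 nM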
GSIS activator: GLuc luminescence reporter in INS-1E cells, primary screen for activators of glucose-dependent secretion of insulin; AID 743287; INS-1E GLuc reporter insulin secretion, 2-3 h; activation, % at 16.6 µM; hit rate 0.61% among 370,000;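 active means lowest replicate activation of at least 40%, so every replicate reaches that level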;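 further: 0% = median of neutral control wells and 100% = median of IBMX positive control wells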
F508del corr: CFTR F508del correction in bronchial cells | CFBE cells, YFP halide quenching; stimulated with forskolin plus potentiator P3; % fluorescence drop versus neutral controls | activity (quench increase), % at 7.58 µM | hit rate 0.36% among 350,000 | AID 720511;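 active means mean added fluorescence quench of at least 8% versus neutral control, with both replicates also reaching 8%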;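 further: cells transiently co-express mutant CFTR-F508del with the halide-sensitive YFP; corrector assay measuring rescue of mutant channel to the surface after 24 h compound exposure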
Ecoli rRNA inh: inhibits bacterial ribosomal RNA function over humanized ribosomes | AID 720706 | E. coli WT GFP vs humanized-ribosome RFP mutants, fluorescence, 24 h; active compounds read low; DMSO median 0, no signal -100 | hit rate 1.6% among 350,000 | GFP signal change (wild-type ribosome), % (test concentration not listed);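 active means significant combined selectivity score with lowered wild-type GFP, culture density cut under 30%, mutant RFP and density less affected; inactive means any of these conditions unmet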
miR122 inh: miR-122 inhibition in Huh7 cells. Huh7 miR-122 Renilla luciferase sensor, 48 h; neutral wells = 0, positive control = 100. activation (reporter increase), % at 12.5 µM. hit rate 0.3% among 340,000. AID 602342;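 active means mean replicate activation score at least 90 and every replicate individually at or above 90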;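 further: higher luciferase means less miR-122 activity so hits act as miR-122 inhibitors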
* hit, by the source's call; . = no result shown; [ ] = another dose, or the depositor's remark. Hits are enriched below; roughly 3.1% of the tested compounds scored in any of these assays.

SMILES | Cneo AK release | HIV Env fusion | GSIS activator | F508del corr | Ecoli rRNA inh | miR122 inh
CCN1CCN(CCNC(=O)c2ccc(/C=C3/Sc4ccccc4N(Cc4ccccc4C)C3=O)cc2)CC1 | 12.8 | -22.6 | 26.5 | -6.3 | -50.7 | -0.8
COc1ccc(Cl)cc1NS(=O)(=O)c1cc(Cl)ccc1OC | . | -55.3 | -2.3 | . | 6.3 | 255.0*
CCOC(=O)C1C(=O)C=C(c2cccs2)CC1c1ccccc1C (stereo not given) | . | -3.5 | 49.0* | . | . | .
CNC(=O)C[C@H]1CC[C@H]2[C@@H](COc3ccc(NC(=O)Nc4ccccc4)cc3C(=O)N2C)O1 | 110.2* | -22.3[16.7 µM] | 6.3 | -1.1 | 0.7 | 32.7[16.7 µM]
CC1(C)Cc2ccccc2C(CSc2ccccc2C(=O)O)=N1 | -1.4 | -14.5 | 16.1 | -2.0 | -24.9* | -2.5
CN(C)C(=O)C[C@@H]1CC[C@@H]2[C@H](COC[C@@H](O)CN2Cc2ccc(C(F)(F)F)cc2)O1 | -1.4 | -7.4[16.7 µM] | 3.3 | -1.2 | -0.9 | 1.5[16.7 µM]
CC(C)NC(=O)Nc1ccc2c(c1)C(=O)N([C@@H](C)CO)C[C@@H](C)[C@H](CN(C)C(=O)c1ccncc1)OCCCC[C@H](C)O2 | 114.5* | -6.6[16.7 µM] | 21.9 | 0.8 | 1.7 | 12.7[16.7 µM]
Cc1[nH]c2ccccc2c1C(C[N+](=O)[O-])c1cccc(O)c1 (stereo not given) | . | 11.7 | -33.2 | -1.2 | -32.5* | 3.0
COc1ccc(CCNC(=O)C2CCN(Cc3nc(-c4ccccc4F)oc3C)CC2)cc1OC | 0.9 | -47.9 | . | . | . | -7.0
COc1cc(CNc2ccc3[nH]c(=O)[nH]c3c2)ccc1OCc1c(F)cccc1Cl | -2.4 | -25.5 | 31.9 | 2.3 | -1.9 | .
Nc1c2c(nc3ccc(Br)cc13)N(c1ccccc1)CC2 | 0.0 | . | . | . | . | 4.9
O=C1C=C(NCCc2cc(Br)c(O)c(Br)c2)C(=O)c2ncccc21 | . | -1.6 | -52.3 | 15.9* | -26.5* | .
O=C(c1ccc2c(c1)OCO2)N(CC1CCCO1)C1(C(=O)NC2CCCCC2)CCCCC1 (stereo not given) | 4.8 | 135.0* | . | . | . | 0.3
O=C(NNC(=O)c1ccc(NC(=O)c2ccccc2)cc1)c1ccc(F)cc1 | -0.2 | -122.9 | 18.9 | -3.3 | 3.2 | -3.0
O=C(c1ccc(S(=O)(=O)Nc2ccc(F)cc2)cc1)N1CCN(C(=O)c2ccco2)CC1 | 2.1 | 73.2* | . | . | . | 6.7
Cc1ccc(C(=O)Cn2nnc(-c3cccs3)n2)cc1 | . | 9.7 | . | -0.4 | 7.7 | -7.0
O=C(Nc1ccc(F)cc1)Nc1ccc2c(c1)[C@H]1C[C@@H](CC(=O)N3CCCCC3)O[C@H](CO)[C@H]1O2 | -1.2 | 83.1*[16.7 µM] | -1.8 | 0.4 | -4.6 | -1.0[16.7 µM]
Cc1ccc(-c2c[n+]3c(n2-c2ccccc2)SCC3)cc1 | . | 59.0* | . | 0.5 | . | -0.9
COCC(=O)N(C)C[C@H]1Oc2cc(C#CC3CCCC3)ccc2S(=O)(=O)N([C@@H](C)CO)C[C@@H]1C | . | 7.0[16.7 µM] | -4.2 | 0.7 | -4.5 | 1.5[16.7 µM]
C[C@@H]1CN([C@H](C)CO)C(=O)c2cc(-c3ccc(C#N)cc3)cnc2O[C@@H]1CN(C)Cc1ccccn1 | 1.0 | 8.9[16.7 µM] | 15.9 | 4.8 | -5.4 | -10.0[16.7 µM]
NC(=S)n1[nH]c(-c2ccc([N+](=O)[O-])cc2)c(N=Nc2cccc(Cl)c2)c1=O | . | 57.1* | -20.5 | -0.5 | 7.1 | 2.2
C#CCN1C(=O)C(O)(c2c(C)[nH]c3ccccc23)c2ccccc21 (stereo not given) | -0.4 | -5.1 | -1.6 | -0.7 | 0.3 | -7.7
COC(=O)c1sc(NC(=O)COc2cccnc2[N+](=O)[O-])c(C(=O)OC)c1C | -1.6 | . | 40.0* | 4.2 | -0.7 | -16.3
O=C(C[C@@H]1C=C[C@@H](NC(=O)C2CC2)[C@H](CO)O1)NC1CCC1 | 17.8 | -4.7[16.7 µM] | 0.2 | 0.0 | 0.9 | 0.0[16.7 µM]
CCOC(=O)N1CCN(C(=O)c2cc3c(-c4cccc(OC)c4)nn(C)c3s2)CC1 | -0.4 | 14.8 | . | -1.3 | -28.6* | -4.5
C[C@H]1CN([C@@H](C)CO)C(=O)c2cccc(NC(=O)C3CCOCC3)c2O[C@H]1CN(C)S(=O)(=O)c1ccc(Cl)cc1 | -1.2 | . | 5.1 | -0.4 | 0.0 | -5.5[16.7 µM]

From PubChem BioAssay
